Experiments:
TRPML3 [1] = target: T1, TRPML3 (Homo sapiens, UniProt Q8TDD5); assay type: cell-based; conditions: HEK293, read-out: Max % Activation (TRPML3)
T1 sequence (Q8TDD5 1-553): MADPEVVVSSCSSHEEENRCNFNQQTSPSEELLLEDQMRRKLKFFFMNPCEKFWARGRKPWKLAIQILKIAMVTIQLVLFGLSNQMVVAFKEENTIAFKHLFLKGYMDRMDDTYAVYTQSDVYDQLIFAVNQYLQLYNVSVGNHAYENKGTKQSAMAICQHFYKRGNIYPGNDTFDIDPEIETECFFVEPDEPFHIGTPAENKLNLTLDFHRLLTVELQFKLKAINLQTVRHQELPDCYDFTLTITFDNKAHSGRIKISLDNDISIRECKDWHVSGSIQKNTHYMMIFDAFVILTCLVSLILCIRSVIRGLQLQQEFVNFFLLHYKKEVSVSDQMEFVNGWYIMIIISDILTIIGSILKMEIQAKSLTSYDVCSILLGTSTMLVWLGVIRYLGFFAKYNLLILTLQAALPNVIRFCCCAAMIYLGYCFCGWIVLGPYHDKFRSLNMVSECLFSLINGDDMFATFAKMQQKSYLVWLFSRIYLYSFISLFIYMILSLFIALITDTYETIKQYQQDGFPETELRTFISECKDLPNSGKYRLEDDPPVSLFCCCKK
Procedure, shortened: (§1)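 HEK293 lines stably expressed YFP-fused human TRPML3 or zebrafish TRPN1 (G418 0.8 mg/ml, twice subcloned) and were plated at 1,500 cells/well for 23 h at 37 °C. After Fluo-8 loading (1 h 37 °C, 30 min RT), a 5 s basal read and 120 s post-addition read were taken. Max/basal ratios were normalized to DMSO and carbachol (87 µM).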

[2] = target: T2, TRPML3 coexpressed with TRPML1 (Homo sapiens, UniProt Q8TDD5); experiment: Calcium imaging, HEK293 cells coexpressing TRPML3 with TRPML1; assay type: cell-based; conditions: 10 µM
T2 sequence (Q8TDD5 1-553): T1 sequence (Q8TDD5 1-553)
Procedure, shortened: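 Human TRPML3 and TRPML1 were transiently coexpressed in HEK293 cells (Genejammer) and imaged 24 h post-transfection. Cells on glass coverslips were loaded with 4 μM fura-2-AM in bath solution (mM: 138 NaCl, 6 KCl, 2 MgCl₂, 2 CaCl₂, 10 HEPES, 5.5 D-glucose, pH 7.4) and read on a monochromator imaging system. Test compound was 10 μM. Mean ± SEM, n≥3 independent experiments, 20–30 cells each.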

danio rerio TRPN1 = danio rerio TRPN1 (Danio rerio, UniProt Q7T1G6); assay type: cell-based
Procedure, shortened: as §1

TRPML2 = target: T3, TRPML2 (Homo sapiens, UniProt Q8IZK6); experiment: Fura-2 calcium imaging, HEK293 cells expressing TRPML2; assay type: cell-based; conditions: 10 µM
T3 sequence (Q8IZK6 1-566): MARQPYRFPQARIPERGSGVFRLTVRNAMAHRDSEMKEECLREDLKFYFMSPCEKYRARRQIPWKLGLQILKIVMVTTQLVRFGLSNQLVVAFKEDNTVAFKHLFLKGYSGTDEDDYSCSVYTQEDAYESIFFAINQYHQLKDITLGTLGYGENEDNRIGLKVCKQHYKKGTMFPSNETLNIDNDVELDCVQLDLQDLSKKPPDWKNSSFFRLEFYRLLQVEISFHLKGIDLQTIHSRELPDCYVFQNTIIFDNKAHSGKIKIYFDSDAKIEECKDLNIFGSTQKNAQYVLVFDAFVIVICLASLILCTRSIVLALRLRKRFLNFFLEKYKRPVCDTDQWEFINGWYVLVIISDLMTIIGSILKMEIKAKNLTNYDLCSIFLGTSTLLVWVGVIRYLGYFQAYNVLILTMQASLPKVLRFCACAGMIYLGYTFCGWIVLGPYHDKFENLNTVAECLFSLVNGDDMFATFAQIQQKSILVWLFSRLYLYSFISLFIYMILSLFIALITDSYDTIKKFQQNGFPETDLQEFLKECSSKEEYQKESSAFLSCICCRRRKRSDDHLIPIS
Procedure, shortened: (§2)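 HEK293 cells were transiently transfected (Genejammer) with the human channel construct or YFP control and measured 24 h later. Cells on glass coverslips were loaded with 4 µM fura-2-AM in bath solution (mM: 138 NaCl, 6 KCl, 2 MgCl2, 2 CaCl2, 10 HEPES, 5.5 D-glucose; pH 7.4). Compounds were applied at 10 µM and the F340/F380 ratio recorded. Values are mean ± SEM, n≥3.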

TRPML1(NC) = TRPML1(NC) (Homo sapiens, UniProt Q9GZU1); experiment: Fura-2 calcium imaging, HEK293 cells expressing TRPML1; assay type: cell-based; conditions: 10 µM, plasma membrane-localized TRPML1 variant
Procedure, shortened: as §2

cochlear hair cells = experiment: Recording from acutely isolated cochlear hair cells; assay type: cell-based, rat; conditions: up-to 100 µM; in SBS, SN-2 also in ELS
TRPML3 [3] = target: T1, TRPML3; experiment: Whole-cell patch-clamp, HEK293 cells transiently transfected with TRPML3; assay type: cell-based
Procedure, shortened: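 Whole-cell patch clamp was done on HEK293 cells 24 h after transient transfection with human TRPML3 or YFP; constitutively active TRPML3(A419P) cells served as positive control. Bath solution (mM): 138 NaCl, 5.4 KCl, 2 MgCl2, 2 CaCl2, 10 HEPES, 10 d-glucose; pH 7.4. Pipette solution (mM): 140 CsCl, 10 HEPES, 3 ATP-Na, 1 BAPTA, 2 MgCl2; pH 7.2. Compounds at 10 µM were perfused. Capacitance-normalized current at −80 mV is reported as mean ± SEM, n≥3.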

[4] = system: melanocytes expressing dynamin; experiment: Calcium imaging, melanocytes transfected with wild type dynamin; assay type: cell-based, human; conditions: 30 µM
Procedure, shortened: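 Human epidermal melanocytes (medium 254 plus HMGS) were transfected with wild-type dynamin, DynK44A or YFP control. Intracellular Ca2+ was imaged after applying compounds at 30 µM each. Data are mean ± SEM from at least 3 independent experiments of 20–30 cells each.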

[5] = system: TRPM2, TRPV2, TRPC3, TRPN1, TRPA1; experiment: Fura-2 calcium imaging selectivity, HEK293 cells expressing other TRP channels; assay type: cell-based
Procedure, shortened: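 HEK293 cells were transiently transfected (Genejammer) with expression vectors for each TRP channel and measured 24 h later. Cells on coverslips were loaded with 4 μM fura-2-AM in bath solution (mM: 138 NaCl, 6 KCl, 2 MgCl₂, 2 CaCl₂, 10 HEPES, 5.5 D-glucose, pH 7.4). [Ca²⁺]i increases to 10 µM test compound were imaged on a monochromator-based system.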

TRPML3 [6] = target: T1, TRPML3; experiment: Fura-2 calcium imaging, HEK293 cells transiently expressing TRPML3; assay type: cell-based
Procedure, shortened: as §2

Chain of danio rerio TRPN1 (Q7T1G6 1-1614): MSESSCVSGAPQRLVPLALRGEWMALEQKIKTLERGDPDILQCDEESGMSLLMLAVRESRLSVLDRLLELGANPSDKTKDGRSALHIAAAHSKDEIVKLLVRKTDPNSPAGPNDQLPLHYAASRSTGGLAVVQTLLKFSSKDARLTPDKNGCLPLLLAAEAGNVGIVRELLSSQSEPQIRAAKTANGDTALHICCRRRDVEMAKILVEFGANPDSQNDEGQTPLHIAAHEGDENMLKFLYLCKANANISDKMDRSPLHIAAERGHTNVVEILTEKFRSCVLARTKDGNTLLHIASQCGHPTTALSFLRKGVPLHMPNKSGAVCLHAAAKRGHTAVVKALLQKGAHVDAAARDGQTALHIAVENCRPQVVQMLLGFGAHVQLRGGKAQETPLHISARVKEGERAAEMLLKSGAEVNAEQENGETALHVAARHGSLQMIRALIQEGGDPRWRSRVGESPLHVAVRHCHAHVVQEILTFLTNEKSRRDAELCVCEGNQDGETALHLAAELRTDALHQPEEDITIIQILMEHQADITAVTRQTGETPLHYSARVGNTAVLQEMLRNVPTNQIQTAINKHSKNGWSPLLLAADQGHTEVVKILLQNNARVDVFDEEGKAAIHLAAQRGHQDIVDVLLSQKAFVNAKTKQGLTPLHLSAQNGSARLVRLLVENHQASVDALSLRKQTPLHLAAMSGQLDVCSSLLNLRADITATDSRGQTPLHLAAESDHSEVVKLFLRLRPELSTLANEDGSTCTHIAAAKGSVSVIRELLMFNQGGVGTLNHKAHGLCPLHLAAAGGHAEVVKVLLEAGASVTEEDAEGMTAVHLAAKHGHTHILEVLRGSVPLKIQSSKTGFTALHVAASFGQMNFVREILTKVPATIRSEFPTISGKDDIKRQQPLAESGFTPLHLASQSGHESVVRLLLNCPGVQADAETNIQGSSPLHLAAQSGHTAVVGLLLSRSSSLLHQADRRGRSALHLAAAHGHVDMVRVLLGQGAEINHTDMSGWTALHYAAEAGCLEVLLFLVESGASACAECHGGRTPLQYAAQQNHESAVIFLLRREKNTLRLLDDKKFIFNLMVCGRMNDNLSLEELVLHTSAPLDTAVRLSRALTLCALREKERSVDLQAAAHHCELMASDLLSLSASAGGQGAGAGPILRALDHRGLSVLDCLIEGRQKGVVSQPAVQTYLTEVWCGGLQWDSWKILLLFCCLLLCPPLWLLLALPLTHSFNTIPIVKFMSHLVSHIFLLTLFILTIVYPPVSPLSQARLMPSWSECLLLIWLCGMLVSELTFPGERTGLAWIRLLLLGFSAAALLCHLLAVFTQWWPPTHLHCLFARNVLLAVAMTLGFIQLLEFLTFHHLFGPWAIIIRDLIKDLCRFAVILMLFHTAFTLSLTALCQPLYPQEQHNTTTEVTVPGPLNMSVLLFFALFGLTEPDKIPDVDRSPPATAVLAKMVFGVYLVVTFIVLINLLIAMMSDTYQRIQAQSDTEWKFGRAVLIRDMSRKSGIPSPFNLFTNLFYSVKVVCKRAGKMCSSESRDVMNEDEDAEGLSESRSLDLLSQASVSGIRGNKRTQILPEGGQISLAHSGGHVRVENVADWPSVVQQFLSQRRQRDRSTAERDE
Chain of TRPML1(NC) (Q9GZU1 17-572 limits assumed): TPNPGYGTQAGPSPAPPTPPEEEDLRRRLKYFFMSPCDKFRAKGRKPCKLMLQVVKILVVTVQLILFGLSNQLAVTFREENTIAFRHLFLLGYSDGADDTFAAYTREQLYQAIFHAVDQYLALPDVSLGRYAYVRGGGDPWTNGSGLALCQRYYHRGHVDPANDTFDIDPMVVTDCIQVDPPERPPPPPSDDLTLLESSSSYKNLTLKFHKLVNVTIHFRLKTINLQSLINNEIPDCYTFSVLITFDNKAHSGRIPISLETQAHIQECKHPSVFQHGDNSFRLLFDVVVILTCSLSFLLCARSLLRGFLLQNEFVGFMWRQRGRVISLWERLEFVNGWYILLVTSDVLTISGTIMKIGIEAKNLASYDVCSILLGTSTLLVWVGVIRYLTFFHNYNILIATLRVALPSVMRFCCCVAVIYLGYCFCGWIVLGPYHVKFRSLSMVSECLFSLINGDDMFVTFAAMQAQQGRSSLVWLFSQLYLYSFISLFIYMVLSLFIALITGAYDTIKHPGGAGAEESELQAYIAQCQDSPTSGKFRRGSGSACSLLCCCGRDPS

Emax (TRPML3 [1]): 149 ± 11%
EC50 (danio rerio TRPN1): > 29.9 µM
Emax (danio rerio TRPN1; HEK293, read-out: Max % Activation (Control)): 3 ± 1%
response in HEK293 cells expressing TRPML2 (TRPML2): did not show any activity
activation of mutant TRPML1(NC) isoform (TRPML1(NC)): did not show any activity
nA/pF (-80 mV) (TRPML3) (TRPML3 [3]; current density at −80 mV, 10 µM in standard bath solution, mean ±SEM (n≥3)): −0.30 ±0.07 nA/pF
⊗F340/F380 (TRPML3) (TRPML3 [6]; 10 µM compound, mean ±SEM (n≥3)): 1.08 ±0.05
SMILES: Cc1cc(C)c(C2=NOC3C4CCC(C4)C23)c(C)c1 (stereo not shown) [SN-2, 5-mesityl-3-oxa-4-azatricyclo[5.2.1.0∼2,6∼]dec-4-ene]
calcium imaging response when TRPML1 was coexpressed with TRPML3 [2]: strong reduction of the calcium imaging responses
TRPML3 channel activity in cochlear hair cells (cochlear hair cells): Neither compound at concentrations of up-to 100 µM, with or without endolymph-like extracellular solution, elicited TRPML3 channel activity
average current density relative to constitutively active TRPML3 A419P (TRPML3 [3]; whole-cell, −80 mV): comparable to average current densities obtained from cells expressing the constitutively active varitint-waddler mutant isoform A419P
response in melanocytes expressing wild type dynamin [4]: reduction of the response
activation of other TRP channels tested [5]: did not show any activity on other TRP channels
kinetics of intracellular calcium increase (TRPML3 [6]; TRPML3-transfected HEK293 cells): much more rapid increase than the other compounds

Source: paper PMC2834294 (Chemistry & biology, 2010)
